The source made the active and inactive calls. The calls are words filed in the database; no cut-off is given here.
Key:
[1] = molecular target: Heat shock protein beta-1 (Homo sapiens) (UniProt P04792); experiment: Inhibition of HSP27 (unknown origin) assessed as increase in DTT-induced insulin B chain aggregation at 10 uM incubated for 5 mins prior to DTT-treatment measured after 30 mins by spectrophotometric analysis relative to control
Bos taurus [2] = species: Bos taurus; experiment: Inhibition of bovine brain tubulin polymerization after 20 mins by spectrophotometric analysis in presence of GTP
Bos taurus [3] = species: Bos taurus; experiment: Inhibition of bovine brain tubulin polymerization at 1 uM after 15 mins by spectrophotometric analysis relative to control in presence of GTP
SK-BR-3 [4] = experiment: Cell cycle arrest in human SKBR3 cells assessed as accumulation at G2/M phase at 1 nM after 24 hrs by propidium iodide staining-based FACS flow cytometric analysis (reference value: 10.77%); type: functional
SK-BR-3 [5] = experiment: Cell cycle arrest in human SKBR3 cells assessed as accumulation at subG1 phase at 1 nM after 24 hrs by propidium iodide staining-based FACS flow cytometric analysis (reference value: 3.23%); type: functional
Bos taurus [6] = species: Bos taurus; experiment: Inhibition of bovine brain tubulin polymerization at 100 nM after 15 mins by spectrophotometric analysis relative to control in presence of GTP
SK-BR-3 [7] = experiment: Antiproliferative activity against human SKBR3 cells after 48 hrs by MTT assay; type: functional, cell-based; settings: SK-BR-3, 48 h
In short: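 MTT assay on SKBR-3 cells (RPMI 1640, 10% heat-inactivated FBS, 37 °C, 5% CO2), seeded 24 h before dosing, then exposed 48 h to a concentration series in DMSO (final ≤0.1%) with vehicle-matched controls. Afterwards 0.5 mg/mL MTT for 2 h, formazan dissolved in DMSO, A570 read, six replicates. IC50 from nonlinear regression.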

SK-BR-3 [8] = experiment: Cell cycle arrest in human SKBR3 cells assessed as accumulation at G2/M phase at 5 nM after 24 hrs by propidium iodide staining-based FACS flow cytometric analysis (reference value: 10.77%); type: functional
SK-BR-3 [9] = experiment: Cell cycle arrest in human SKBR3 cells assessed as accumulation at subG1 phase at […] after 24 hrs by propidium iodide staining-based FACS flow cytometric analysis (reference value: 3.23%); type: functional
SK-BR-3 [10] = experiment: Cell cycle arrest in human SKBR3 cells assessed as accumulation at G1 phase at […] after 24 hrs by propidium iodide staining-based FACS flow cytometric analysis (reference value: 69.63%); type: functional
SK-BR-3 [11] = experiment: Cell cycle arrest in human SKBR3 cells assessed as accumulation at subG1 phase at 5 nM after 24 hrs by propidium iodide staining-based FACS flow cytometric analysis (reference value: 3.23%); type: functional
SK-BR-3 [12] = experiment: Effect on EIF4E protein level human SKBR3 cells at 5 to 15 nM after 24 hrs by Western blotting analysis; type: functional, cell-based
Bos taurus [13] = species: Bos taurus; experiment: Inhibition of bovine brain tubulin polymerization at 10 nM after 15 mins by spectrophotometric analysis relative to control in presence of GTP
SK-BR-3 [14] = experiment: Effect on HSP70 protein level human SKBR3 cells at 5 to 15 nM after 24 hrs by Western blotting analysis; type: functional, cell-based
SK-BR-3 [15] = experiment: Cell cycle arrest in human SKBR3 cells assessed as accumulation at S phase at 5 nM after 24 hrs by propidium iodide staining-based FACS flow cytometric analysis (reference value: 16.34%); type: functional
SK-BR-3 [16] = experiment: Induction of apoptosis in human SKBR3 cells assessed as increase in cleaved PARP protein level at 5 to 15 nM after 24 hrs by Western blotting analysis; type: functional, cell-based
In short: (§1)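 SKBR-3 cells treated 24 h with 5, 10 and 15 nM against DMSO. Lysates (60 μg protein) resolved on 10% SDS-PAGE, transferred to PVDF, blocked in 5% milk/PBST and immunoblotted for cleaved caspase 3 and cleaved PARP with an HRP secondary.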

SK-BR-3 [17] = experiment: Cell cycle arrest in human SKBR3 cells assessed as accumulation at S phase at 1 nM after 24 hrs by propidium iodide staining-based FACS flow cytometric analysis (reference value: 16.34%); type: functional
SK-BR-3 [18] = experiment: Cell cycle arrest in human SKBR3 cells assessed as accumulation at S phase at […] after 24 hrs by propidium iodide staining-based FACS flow cytometric analysis (reference value: 16.34%); type: functional
SK-BR-3 [19] = experiment: Induction of HSP27 phosphorylation in human SKBR3 cells at 5 to 15 nM after 24 hrs by Western blotting analysis; type: functional, cell-based
In short: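 SKBR-3 cells exposed to 5, 10 and 15 nM for 24 h against DMSO, then lysed, sonicated and spun at 12000g for 10 min. 30 μg protein run on 10% SDS-PAGE and transferred to PVDF. Blocked with 5% milk in PBST, probed with specific primary antibodies and an HRP secondary. pHsp27 bands quantified and normalised to β-actin.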

SK-BR-3 [20] = experiment: Effect on STAT3 protein level human SKBR3 cells at 5 to 15 nM after 24 hrs by Western blotting analysis; type: functional, cell-based
SK-BR-3 [21] = experiment: Induction of apoptosis in human SKBR3 cells assessed as increase in cleaved caspase-3 protein level at 5 to 15 nM after 24 hrs by Western blotting analysis; type: functional, cell-based; in short: as §1
SK-BR-3 [22] = experiment: Cell cycle arrest in human SKBR3 cells assessed as accumulation at G1 phase at 1 nM after 24 hrs by propidium iodide staining-based FACS flow cytometric analysis (reference value: 69.63%); type: functional
SK-BR-3 [23] = experiment: Cell cycle arrest in human SKBR3 cells assessed as accumulation at G1 phase at 5 nM after 24 hrs by propidium iodide staining-based FACS flow cytometric analysis (reference value: 69.63%); type: functional
SK-BR-3 [24] = experiment: Cell cycle arrest in human SKBR3 cells assessed as accumulation at G2/M phase at […] after 24 hrs by propidium iodide staining-based FACS flow cytometric analysis (reference value: 10.77%); type: functional
SK-BR-3 [25] = experiment: Effect on HER2 protein level human SKBR3 cells at 5 to 15 nM after 24 hrs by Western blotting analysis; type: functional, cell-based
Bos taurus [26] = species: Bos taurus; settings: 100 uM
[27] = molecular target: Heat shock protein beta-1 (Homo sapiens) (UniProt P04792); experiment: Inhibition of HSP27 (unknown origin) assessed as increase in DTT-induced insulin B chain aggregation at 5 uM incubated for 5 mins prior to DTT-treatment measured after 30 mins by spectrophotometric analysis relative to control
SK-BR-3 [28] = experiment: Cell cycle arrest in human SKBR3 cells assessed as accumulation at G1 phase at 50 nM after 24 hrs by propidium iodide staining-based FACS flow cytometric analysis (reference value: 69.63%); type: functional
SK-BR-3 [29] = experiment: Cell cycle arrest in human SKBR3 cells assessed as accumulation at subG1 phase at 50 nM after 24 hrs by propidium iodide staining-based FACS flow cytometric analysis (reference value: 3.23%); type: functional
SK-BR-3 [30] = experiment: Cell cycle arrest in human SKBR3 cells assessed as accumulation at G2/M phase at 50 nM after 24 hrs by propidium iodide staining-based FACS flow cytometric analysis (reference value: 10.77%); type: functional
SK-BR-3 [31] = experiment: Cell cycle arrest in human SKBR3 cells assessed as accumulation at S phase at 50 nM after 24 hrs by propidium iodide staining-based FACS flow cytometric analysis (reference value: 16.34%); type: functional
SK-BR-3 [32] = experiment: Effect on total HSP27 protein level human SKBR3 cells at 5 to 15 nM after 24 hrs by Western blotting analysis; type: functional, cell-based

Heat shock protein beta-1 (Homo sapiens), sequence (P04792 whole entry): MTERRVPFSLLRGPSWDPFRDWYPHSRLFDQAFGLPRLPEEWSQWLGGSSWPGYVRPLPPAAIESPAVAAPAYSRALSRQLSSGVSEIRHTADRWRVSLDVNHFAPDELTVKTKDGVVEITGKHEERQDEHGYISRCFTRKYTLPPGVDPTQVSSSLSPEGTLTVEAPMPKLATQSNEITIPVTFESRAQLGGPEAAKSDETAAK

Cc1ccc(C)c(COc2cc(NC(=O)c3ccc(I)cc3)ccc2N(C)S(C)(=O)=O)c1 showed an inhibition [1] of 28%.

In the case of COc1ccc(C(=O)Nc2ccc(N(C)S(C)(=O)=O)c(OCc3cc(OC)ccc3OC)c2)cc1, the inhibition (Bos taurus [2]) is reported as “Dose-dependent effect”, the inhibition (Bos taurus [3]) is reported as 66% and the Activity (SK-BR-3 [4]) is reported as 12.78%. For the same molecule, the Activity (SK-BR-3 [5]) was 17.1%, the inhibition (Bos taurus [6]) was 19% and the IC50 (SK-BR-3 [7]) was 0.00256 µM. For the same molecule, the Activity (SK-BR-3 [8]) was 25.47%, the Activity (SK-BR-3 [9]) was 27.43% and the Activity (SK-BR-3 [10]) was 34.91%. The Activity (SK-BR-3 [11]) was 33.54%, the Activity (SK-BR-3 [12]) was “inactive” and the inhibition (Bos taurus [13]) was 5%. The Activity (SK-BR-3 [14]) was “inactive”, the Activity (SK-BR-3 [15]) was 8.83% and the Activity (SK-BR-3 [16]) was “Active”. The Activity (SK-BR-3 [17]) was 8.71%, the Activity (SK-BR-3 [18]) was 8.92% and the Activity (SK-BR-3 [19]) was “Active”. The inhibition [1] was 9%, the Activity (SK-BR-3 [20]) was “inactive” and the Activity (SK-BR-3 [21]) was “Active”. It also gave an Activity (SK-BR-3 [22]) of 61.21%, an Activity (SK-BR-3 [23]) of 32.02% and an Activity (SK-BR-3 [24]) of 28.57%. The Activity (SK-BR-3 [25]) was “inactive”.

For CS(=O)(=O)Nc1ccc([N+](=O)[O-])cc1Oc1ccccc1 [NIMESULIDE], the inhibition (Bos taurus [26]) was 14%, the IC50 (SK-BR-3 [7]) was 100 µM and the inhibition [1] was “inactive”.

COc1ccc(C(=O)Nc2ccc(N(C)S(C)(=O)=O)c(OCc3cc(C)ccc3C)c2)cc1 gave an inhibition [1] of 30%.

COc1ccc(OC)c(COc2cc(NC(=O)c3ccc(I)cc3)ccc2NS(C)(=O)=O)c1 was tested, and the IC50 (SK-BR-3 [7]) was 0.0118 µM.

For Cc1ccc(C)c(COc2cc(NC(=O)C3CCCCC3)ccc2N(C)S(C)(=O)=O)c1, the inhibition [27] was 29%.

COc1ccc(OC)c(COc2cc(NC(=O)c3ccc4ccccc4c3)ccc2N(C)S(C)(=O)=O)c1 showed an IC50 (SK-BR-3 [7]) of 0.0166 µM.

With COc1ccc(OC)c(COc2cc(NC(=O)c3ccc(I)cc3)ccc2N(C)S(C)(=O)=O)c1 the inhibition (Bos taurus [2]) was “Dose-dependent effect”, the inhibition (Bos taurus [3]) was 64% and the Activity (SK-BR-3 [4]) was 9.24%. It also gave an Activity (SK-BR-3 [5]) of 14.73%, an Activity (SK-BR-3 [28]) of 31.22% and an IC50 (SK-BR-3 [7]) of 0.00121 µM. The Activity (SK-BR-3 [8]) was 13.76%, the Activity (SK-BR-3 [9]) was 22.02% and the Activity (SK-BR-3 [29]) was 32.88%. The Activity (SK-BR-3 [10]) was 60.08%, the Activity (SK-BR-3 [11]) was 24.27% and the Activity (SK-BR-3 [12]) was “inactive”. For the same molecule, the Activity (SK-BR-3 [14]) was “inactive”, the Activity (SK-BR-3 [15]) was 9.51% and the Activity (SK-BR-3 [16]) was “Active”. The Activity (SK-BR-3 [17]) was 8.45%, the Activity (SK-BR-3 [30]) was 24.32% and the Activity (SK-BR-3 [18]) was 9.49%. For the same molecule, the Activity (SK-BR-3 [19]) was “Active”, the inhibition [1] was 27% and the Activity (SK-BR-3 [20]) was “inactive”. The Activity (SK-BR-3 [31]) was 11.39%, the Activity (SK-BR-3 [21]) was “Active” and the Activity (SK-BR-3 [22]) was 66.68%. For the same molecule, the Activity (SK-BR-3 [23]) was 51.84%, the Activity (SK-BR-3 [24]) was 8.1% and the Activity (SK-BR-3 [25]) was “inactive”. For the same molecule, the Activity (SK-BR-3 [32]) was “inactive”.

Molecule COc1ccc(C(=O)Nc2ccc(N(C)S(=O)(=O)C(F)(F)F)c(OCc3cc(C)ccc3C)c2)cc1 has an IC50 (SK-BR-3 [7]) of 5.32 µM.

CCCCCCOc1cc(NC(=O)c2ccc3ccccc3c2)ccc1N(C)S(C)(=O)=O gave an IC50 (SK-BR-3 [7]) of 64.3 µM.

COc1ccc(OC)c(COc2cc(NC(=O)c3ccc4c(c3)OCO4)ccc2N(C)S(C)(=O)=O)c1 showed an IC50 (SK-BR-3 [7]) of 0.00752 µM.
